Calls of active or inactive are those of the source.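 Rule for the calls: active = a rise or drop in KCNQ3 potassium channel activity at some tested dose, with a dose-response curve obtained; inactive = no effect at any dose, or no curve.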
Molecular target: Potassium voltage-gated channel subfamily KQT member 3 (Rattus norvegicus) (UniProt O88944)
Assay: KCNQ3 channel potentiation by KCNQ2 openers, dose response, selectivity assay for KCNQ2 activator project, cell-based, thallium flux, CHO-K1 transient KCNQ3, rat (AID 493047)
Details: CHO-K1 transient KCNQ3, FluxOR thallium flux fluorescence; series mostly up to 30 µM; potentiation: at the top concentration
In short: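 test system = transiently transfected CHO-K1 cells | signal = FluxOR thallium-flux fluorescence | controls = vehicle | reagent = potassium/thallium sulfate stimulus buffer | incubation = FluxOR dye loading 90 min, compound exposure 20 min, both RT, dark | evaluation = fluorescence range over baseline ratio, percent change versus vehicle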

Potassium voltage-gated channel subfamily KQT member 3 (Rattus norvegicus), sequence (O88944 whole entry, looked up): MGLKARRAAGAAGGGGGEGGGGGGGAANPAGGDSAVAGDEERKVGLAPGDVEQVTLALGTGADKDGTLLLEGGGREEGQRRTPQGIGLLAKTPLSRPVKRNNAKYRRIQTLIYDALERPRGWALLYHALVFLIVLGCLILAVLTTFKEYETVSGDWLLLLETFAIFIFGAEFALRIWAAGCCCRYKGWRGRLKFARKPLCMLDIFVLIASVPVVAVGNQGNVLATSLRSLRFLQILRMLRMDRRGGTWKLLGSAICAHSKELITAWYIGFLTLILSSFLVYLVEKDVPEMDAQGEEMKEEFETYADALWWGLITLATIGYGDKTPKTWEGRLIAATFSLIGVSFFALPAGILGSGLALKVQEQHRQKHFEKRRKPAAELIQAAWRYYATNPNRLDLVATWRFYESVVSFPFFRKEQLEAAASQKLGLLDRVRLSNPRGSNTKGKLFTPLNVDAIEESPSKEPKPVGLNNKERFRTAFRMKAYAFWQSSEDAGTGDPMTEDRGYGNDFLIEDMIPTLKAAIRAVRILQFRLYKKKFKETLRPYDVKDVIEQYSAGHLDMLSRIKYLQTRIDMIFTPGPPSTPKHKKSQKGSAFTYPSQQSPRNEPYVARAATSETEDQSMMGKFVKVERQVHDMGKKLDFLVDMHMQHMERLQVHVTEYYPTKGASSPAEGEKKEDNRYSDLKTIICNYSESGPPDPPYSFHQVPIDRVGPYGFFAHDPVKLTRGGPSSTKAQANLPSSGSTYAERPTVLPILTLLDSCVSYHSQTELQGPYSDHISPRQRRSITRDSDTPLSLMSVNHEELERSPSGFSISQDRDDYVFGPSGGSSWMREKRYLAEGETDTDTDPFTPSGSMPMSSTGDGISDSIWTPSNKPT

potentiation, inactive:
CCCCC(=O)Nc1c(C)cc(C)cc1Cl -1.46, Cc1ccc(C)c(NC(=O)C2CC3CCC2C3)c1 (stereo not given) -10, Cc1cccc(C)c1NC(=O)C1CC2CCC1C2 (stereo not given) -13.8, Cc1cc(C)c(NC(=O)CC(C)(C)C)c(Cl)c1 -1.12, Cc1cc(C)c(NC(=O)C2CC3CCC2C3)c(C)c1 (stereo not given) -9.88
